# MC4R ag barr: human MC4R agonism via beta-arrestin. P32245. U2OS MC4R beta-arrestin complementation, luminescence; percent of melanotan II response, DMSO zero. activation, % at 8.9 µM. 360,000 tested, 0.98% active;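 active means activation above a per-plate cutoff, the mean activation of sample wells on that plate plus 3 SD, cut at about 8% in these data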
# MC4R antagonist: human MC4R antagonism in cAMP assay. 360,000 tested, 0.48% active. AID 540295. P32245. inhibition, % at 6.5 µM. MC4R-expressing cells, MTII-stimulated cAMP, LANCE TR-FRET;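 active means inhibition above its plate's cutoff, the mean of tested wells on that plate plus 3 SD, cut at about 29% in these data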;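 further: 0% = Melanotan II alone and 100% = Melanotan II plus saturating MCL0020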
#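 Test system: U2OS cells stably expressing human melanocortin 4 receptor (MC4R); also added: Melanotan II challenge; compound: 6.5 µM single dose; timing: 30-min compound preincubation, 1-h Melanotan II challenge, 1-h detection, room temperature; signal: Eu-cAMP/anti-cAMP TR-FRET, emission 671 nm; repeats: one well per compound, no replicates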
# EBI2 block: EBI2 (human) antagonism | 360,000 tested, 0.81% active | EBI2 beta-arrestin recruitment, luminescence, 7a,25-OHC stimulated | inhibition, % at 5 µM | AID 651636 | P32249; in the data active means inhibition above about 38%;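 further: enzyme fragment complementation signal reports receptor beta-arrestin coupling in cells; 0% = agonist plus DMSO wells and 100% = wells without agonist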
# Target sequence (P32249 whole entry, looked up, the tested form may be a part): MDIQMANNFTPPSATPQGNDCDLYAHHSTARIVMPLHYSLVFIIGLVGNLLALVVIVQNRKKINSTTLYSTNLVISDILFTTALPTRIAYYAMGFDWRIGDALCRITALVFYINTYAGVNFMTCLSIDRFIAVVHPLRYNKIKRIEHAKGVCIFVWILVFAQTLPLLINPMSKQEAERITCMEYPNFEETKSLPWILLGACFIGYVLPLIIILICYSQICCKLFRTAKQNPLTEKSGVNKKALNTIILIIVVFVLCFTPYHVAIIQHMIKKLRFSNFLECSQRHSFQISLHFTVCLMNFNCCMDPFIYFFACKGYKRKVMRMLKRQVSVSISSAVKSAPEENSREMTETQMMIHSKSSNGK
# Myeloid diff MLP: myeloid differentiation induction | ER-HoxA9 myeloid progenitors, lysozyme-GFP differentiation, flow cytometry | calls only at 10 µM | 360,000 tested, 1% active | AID 624256;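 active means normalized GFP-positive differentiation at or above the plate's own cutoff, the solvent-only control mean plus 3 SD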;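 further: cells exposed to compound for four days before flow analysis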
# Granule exo inh: lytic granule exocytosis inhibition; TALL-104 LAMP-1 surface exposure, flow cytometry; cells stimulated with thapsigargin and PMA; inhibition, % at 10 µM; 360,000 tested, 0.66% active;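 active means inhibition above about 55%, limit read from the data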
# * = called active by the depositor; i = inactive; . = not tested or not shown; + = active, no number. Hits are enriched below; roughly 3.7% of the tested compounds scored in any of these assays.
SMILES,MC4R ag barr,MC4R antagonist,EBI2 block,Myeloid diff MLP,Granule exo inh
C=CCNC(=O)c1c(N)n(-c2ccc3c(c2)OCO3)c2nc3ccccc3nc12,8.7*,3,7,i,1
Cc1ccc(NC2=C(Cl)C(=O)c3ccccc3C2=O)cc1,-1,1,30,i,74*
C=CCNCC(=O)N1N=C(c2ccc3ccccc3c2)CC1c1ccc(OC)cc1 (stereo not drawn),8.9*,-4,10,i,37
CCOC(=O)c1cn(-c2ccc([N+](=O)[O-])cc2)c2cc(Cl)c([N+](=O)[O-])cc2c1=O,3,1,-7,+,3
O=S1(=O)CC(N2CCC(Cc3ccccc3)CC2)CN1C1CCCCC1 (stereo not drawn),.,.,-2,i,-5
Cc1ccccc1-n1c(-c2ccoc2C)n[nH]c1=S,-2,8,-6,i,-5
CS(=O)(=O)N1CCC(C(=O)Nc2cc(C(F)(F)F)ccc2Cl)CC1,-3,6,1,i,-1
COc1cccc(NC(=O)c2ncc(Cl)c(Cl)c2Cl)c1,0,16,-6,i,-3
Cc1cc(C(=O)NNC(=S)Nc2ccccc2)nn1C,-1,-7,-4,i,-1
COc1ccc(S(=O)(=O)N2CCC(NC(=O)c3cccnc3)CC2)cc1,-1,-4,6,i,-6
O=S(=O)(N1CCCCC1)N1CCN(CC(O)COc2ccc3cc(Br)ccc3c2)CC1 (stereo not drawn),7,10,90*,i,4
COc1ccc(CNc2cc(C)nc3ncnn23)c(OC)c1,-1,0,-1,+,2
FC(F)(F)c1cccc(N2CCN(C(=S)NC3CCCC3)CC2)c1,8.3*,11,3,i,0
CCCS(=O)(=O)c1ncc(Cl)c(C(=O)Nc2ccc(S(=O)(=O)Nc3ncccn3)cc2)n1,-2,10,-9,i,-1
Cc1c(CCOC(=O)C23CC4CC(CC(C)(C4)C2)C3)sc[n+]1CC(=O)c1ccccc1,9.3*,-12,5,i,26
CC1(NC(=S)Nc2ccc(NC(=S)NC3(C)CCS(=O)(=O)C3)cc2)CCS(=O)(=O)C1 (stereo not drawn),-2,2,6,i,4
CC(=O)N1CCN(C(=O)c2ccc3c(c2)OCCO3)CC1,-2,10,6,i,-2
CCCC(C)NC(=O)c1ccc2[nH]c3c(c2c1)CC(C)CC3 (stereo not drawn),0,7,31,i,0
O=C(CNC(=O)[C@@H]1Cc2ccccc2CN1)Nc1ccc2c(c1)OCO2,-1,6,-3,+,4
OC(CNCCc1ccc(Cl)cc1)COc1cc(Cl)ccc1Cl (stereo not drawn),30*,7,-3,i,-13
CCCNC(=O)Cn1c(=O)/c(=C\c2ccc(-c3ccc([N+](=O)[O-])cc3)o2)s/c1=C\C(=O)C(C)(C)C,0,-4,0,+,-2
CC(=O)c1ccc(N2CCN(C(=O)c3ccc4[nH]c(C)c(C)c4c3)CC2)cc1,1,2,14,i,7
O=c1[nH]c(Cc2cccc(C(F)(F)F)c2)nc2ccccc12,9.0*,5,2,i,-12
O=C(c1ccoc1)N1CCN(c2cc(-c3cccc(F)c3)nc3cc(-c4cccc(Cl)c4)nn23)CC1,0,11,23,i,11
FC(F)(F)c1nc(NCc2ccccc2)c2nnn(Cc3ccccc3)c2n1,8.4*,-8,17,i,-3
SMILES,MC4R ag barr,MC4R antagonist,EBI2 block,Myeloid diff MLP,Granule exo inh
N#C/C=C1/NC(=O)c2ccccc2S1,0,8,3,+,6
COc1cc2c(cc1OC)C(C)N(CCN1C(=O)c3ccccc3C1=O)CC2 (stereo not drawn),-1,1,-7,+,9
COC(=O)C(NC(=O)CCc1nnc2ccc(N3CCCCC3)nn12)C(C)C (stereo not drawn),-3,7,-6,i,9
CC1(C)CC(N2CCN(CCO)CC2)=CC(=S)N1,2,0,7,+,-5
CCC(CN(C)C)Oc1cc(NCc2ccccc2)c2ncn(C(C)C)c2c1 (stereo not drawn),-1,-5,-34,+,-7
COc1ccc(N2C(=O)[C@@H]3[C@H](C2=O)[C@H]2C=CC=NN2[C@@H]3C(=O)Nc2ccc(Cl)cc2)cc1,-2,29*,8,i,28
CC1=C(C)C(O)N(Cc2ccccc2)C1=O (stereo not drawn),-2,0,1,i,1
CCCCN(C(=O)c1cc(=O)[nH]c2ccccc12)c1c(N)n(CCCC)c(=O)[nH]c1=O,-1,0,6,+,-3
Cc1nnc2sc(-c3ccc(NC(=O)CSc4ccc(Cl)cc4)cc3)nn12,1,-1,-3,i,3
CCCCn1c(NC(=O)c2ccco2)c(S(=O)(=O)c2ccc(C)cc2)c2nc3ccccc3nc21,0,0,-2,+,-1
Nc1cccc2c(O)cccc12,2,-7,-2,+,23
O=S(=O)(NN1CCOCC1)c1cc(Cl)cc(Cl)c1O,-2,1,2,i,2
COCCCNC(=O)CCN1N=C(c2ccccc2)CCC1=O,0,8,-6,i,-2
CC1(C)Cc2nc3sc4c(SCC(=O)NCc5ccccc5)ncnc4c3cc2CO1,-2,-18,5,+,10
CC1(C(=O)Nc2ccc3[nH]ncc3c2)CCN1C(=O)C/C=C/c1ccccc1 (stereo not drawn),-1,1,21,+,42
O=C(NCc1ccccn1)C12CC3CC(CC(C3)C1)C2,0,-8,-1,i,-4
Cc1ccc(OC2=NS(=O)(=O)c3ccccc32)cc1,0,9,-2,+,1
CCNC(=O)C1(C)CCN(C(=O)CCc2ccccc2)C1 (stereo not drawn),0,2,-9,i,-3
CC(C)CCn1nnnc1CN1CCN(C(c2ccccc2)c2ccccc2)CC1,-3,5,33,+,5
Cc1[nH]c2ccccc2c1/C=C/C(=O)c1ccncc1,-2,-6,-17,+,9
COc1ccc(CN2C(=O)CN(S(C)(=O)=O)CC2(C)C(=O)Nc2c(C)cccc2C)cc1OC (stereo not drawn),.,.,-1,i,-7
C=CCn1c(Cc2ccc(OCC)cc2)nnc1SCC(N)=O,-3,7,-7,+,-1
O=C(O)C(=Cc1cccc([N+](=O)[O-])c1)c1ccccc1,-1,-3,0,i,-8
CC(=O)Oc1ccc2nc(-c3cccs3)oc(=O)c2c1,1,22,4,i,1
CCCCN1Cc2ccccc2Oc2cc(Br)ccc2S1(=O)=O,0,-4,16,+,-1
O=C(O)c1cccc(NC(=O)c2ccccc2NC(=O)c2cccc([N+](=O)[O-])c2)c1,0,-1,-14,+,-4
